Converted amounts (≈) assume the structure as drawn. “And” between values parts separate entries of the source, which are not always exact repeats. Equal entries are not always repeated. Where two headings read alike, the source gives them in different places.
Experiments:
Assay type in all cases: cell-based, Human
TK6 cells [1] = assay: Generation of reactive oxygen species; conditions: for level of ROS generated: DEHP 234μM, MEHP 196μM (IC50's), cisplatin 13uM
TK6 cells [2] = conditions: DEHP 234μM, MEHP 196μM (IC50's), valinomycin 11 uM
TK6 cells [3] = assay: Cell viability / IC50 by trypan blue exclusion; conditions: for IC50 (cell viability): same value expressed in mg/L
In short: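 TK6 lymphoblasts were grown in RPMI 1640 with 10% FBS at 37°C, 5% CO2, and subcultured at 1×10^6 cells per 3.5 mL to keep exponential growth. Cells were exposed for 24, 48 or 72 h to test compound at 10–500 μM ([…]). Viability was counted by trypan blue exclusion on an automated cell counter, and the 50% inhibitory concentration was read from the viability curves.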

[4] = test system: caspases 3 and 7 in TK6 cells; assay: Activation of caspases 3 and 7
[5] = read-out: IC50 (cell viability), 24 hours of exposure
[6] = read-out: IC50 (cell viability), 48 hours of exposure
[7] = read-out: IC50 (cell viability), 72 hours of exposure
[8] = 24 hours exposure, DEHP and MEHP at IC50's, staurosporine 1 uM
[9] = 48 hours exposure, DEHP 234μM, MEHP 196μM (IC50's), staurosporine 1μM

SMILES | level of ROS generated (TK6 cells [1]; 24 hours exposure) [FSU] | level of ROS generated (TK6 cells [1]; 48 hours exposure) [FSU] | mitochondrial membrane permeability (TK6 cells [2]; 24 hours exposure) [FSU] | mitochondrial membrane permeability (TK6 cells [2]; 48 hours exposure) [FSU] | IC50 (cell viability) (TK6 cells [3]; 48 hours of exposure) [mg/L] | IC50 (cell viability) (TK6 cells [3]; 72 hours of exposure) [mg/L] | IC50 (TK6 cells [3]; [5]) | IC50 (TK6 cells [3]; [6]) [µM] | IC50 (TK6 cells [3]; [7]) [µM] | caspases 3 and 7 activation [4, 8] [FSU] | caspases 3 and 7 activation [4, 9] [FSU] | ROS production relative to the parent DEHP (TK6 cells [1]; comparison among phthalates at IC50 doses)
N.N.[Cl][Pt][Cl] [Cisplatin, cis-diammineplatinum (II) dichloride, reference compound] | 1348.85 | 1575.35 |  |  |  |  |  |  |  |  |  | 
CCCCC(CC)COC(=O)c1ccccc1C(=O)OCC(CC)CCCC (centres unmarked) [DEHP, diethylhexyl phthalate] | 458.54 | 793.27 | 1100.85 | 2505.58 | 91.4 (≈ 234 µM) | 39.06 (≈ 100 µM) | ~250 µM and 250 µM | 234 | 100 | 122.13 | 1406.94 | 
CCCCC(CC)COC(=O)c1ccccc1C(=O)O (centres unmarked) [MEHP, monoethylhexyl phthalate] | 816.53 | 1518.75 | 1630.94 | 2210.09 | 54.55 (≈ 196 µM) | 22.27 (≈ 80 µM) | 250 µM | 196 | 80 | 292.80 | 1209.72 | twice as much
CN[C@@H]1C[C@H]2O[C@@](C)([C@@H]1OC)n1c3ccccc3c3c4c(c5c6ccccc6n2c5c31)C(=O)NC4 [Staurosporine, reference compound] |  |  |  |  |  |  |  |  |  | 1390.92 | 1322.55 | 
CC(C)[C@@H]1NC(=O)[C@H](C)OC(=O)[C@@H](C(C)C)NC(=O)[C@@H](C(C)C)OC(=O)[C@H](C(C)C)NC(=O)[C@H](C)OC(=O)[C@@H](C(C)C)NC(=O)[C@@H](C(C)C)OC(=O)[C@H](C(C)C)NC(=O)[C@H](C)OC(=O)[C@@H](C(C)C)NC(=O)[C@@H](C(C)C)OC1=O [valinomycin, Valinomycin, reference compound] |  |  | 1079.18 | 2327.65 |  |  |  |  |  |  |  | 

— publication PMC3217166 (Toxicology in vitro : an international journal published in …, 2011)
